Measured values pooled from the literature.
Protocols differ between the studies behind these lines.

O=C(O)CN1CCC(Oc2ccc([C@H]3CC[C@]4(CC3)OOC3(O4)C4CC5CC(C4)CC3C5)cc2)CC1 (stereo partly drawn)  chromatographic logD (HPLC; pH 7.4): 3 to 3.3
Clc1ccc(COc2cc(OC[C@@H]3CCCN3)cnc2Cl)cn1  logD (shake flask; aqueous buffer; pH 7.4): 1.9
CC(C)C[C@@H]1NC(=O)[C@@H]2CSSC[C@@H](C(=O)NCC(N)=O)NC(=O)[C@H](Cc3ccccc3)NC(=O)CNC(=O)[C@H](CC(N)=O)NC(=O)[C@@H]3CCCN3C(=O)CNC(=O)[C@@H]3CSSC[C@H](NC(=O)[C@H](CO)NC(=O)[C@H]([C@@H](C)O)NC(=O)[C@@H]4CCCN4C(=O)[C@H](C)NC(=O)[C@H](Cc4c[nH]c5ccccc45)NC(=O)[C@H](CC(=O)O)NC(=O)CNC(=O)[C@H](CCCNC(=N)N)NC(=O)CNC(=O)[C@H](CCC(N)=O)NC(=O)[C@@H]4CCCN4C(=O)[C@@H](NC(=O)CNC(=O)c4ccc(F)cc4)CSSC[C@H](NC(=O)CNC(=O)[C@H](C)NC1=O)C(=O)N[C@@H](C(C)C)C(=O)N3)C(=O)N[C@@H](CO)C(=O)N[C@@H](CCC(N)=O)C(=O)N[C@@H](CC(=O)O)C(=O)N[C@@H](CO)C(=O)N[C@@H](CC(=O)O)C(=O)N2  logD (shake flask; PBS; pH 7.4): -1.68
O=c1c(O)c(NCc2ccccc2)c1=O  logD (shake flask; aqueous buffer; 1 h, pH 7.4): -1.4
CN1CCC[C@H]1COc1cnc(Cl)c(OCc2ccc(Cl)nc2)c1  logD (shake flask; aqueous buffer; pH 7.4): 2.2
Cc1c(C(=O)NN2CCCCC2)nc(-c2ccc(Cl)cc2Cl)n1-c1ccc(OCCCC(F)(F)F)cc1  logD (shake flask; aqueous buffer; pH 7.4): > 5.5
C=CC1=C(C)C2=Cc3c(C=C)c(C)c4[n]3[Fe]([Cl])[n]3c(c(C)c(CCC(=O)O)c3=CC3=NC(=C4)C(C)=C3CCC(=O)O)=CC1=N2  logD (shake flask; aqueous buffer; pH 9): 0.463
COc1cc(C(=O)N2CC[C@@H](O)[C@@H](N)C2)cc2nc(-c3cc4ccccc4n3CC3CC3)n(C)c12  chromatographic logD (HPLC; pH 7.4): 3.7
Cc1c(C(=O)NN2CCCCC2)nc(-c2ccc(Cl)cc2Cl)n1-c1ccc(OCCCF)cc1  logD (shake flask; aqueous buffer; pH 7.4): 5.3
